# The source made the active and inactive calls. No cut-off for these calls is given here.
# Columns and labels:
# Candida albicans [1] = experiment: Antifungal activity against Candida albicans 10261 at 60 ug/disk by disk diffusion assay; assay type: functional; conditions: for zone of inhibition at 60 µg/disc: read-out: IZ
# Procedure, shortened: (§1)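 Sample solution dried onto 6-mm filter paper disks at the stated loading. Disks placed on agar plates seeded with the test organism, then incubated. Read-out is the width of the inhibition zone around the disk, in mm.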
# Bacillus subtilis [2] = experiment: Antibacterial activity against Bacillus subtilis at 300 ug/disk by disk diffusion assay; assay type: functional; conditions: for zone of inhibition at 300 µg/disc: read-out: IZ; procedure, shortened: as §1
# Bacillus subtilis [3] = experiment: Antibacterial activity against Bacillus subtilis at 60 ug/disk by disk diffusion assay; assay type: functional; conditions: for zone of inhibition at 60 µg/disc: read-out: IZ; procedure, shortened: as §1
# [4] = Cytotoxicity against african green monkey BSC cells at 60 ug/mL after 24 hrs; assay type: cell-based; conditions: chlorocebus aethiops
# Procedure, shortened: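 Sample on 6-mm filter paper disks placed directly on BSC-1 monkey kidney cells, incubated 24 h, examined by inverted microscope. Cytotoxic zone scored as +, ++, +++ or whole well.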
# Escherichia coli [5] = experiment: Antibacterial activity against Escherichia coli at 60 ug/disk by disk diffusion assay; assay type: functional, organism-based; procedure, shortened: as §1
# Candida albicans [6] = experiment: Antifungal activity against Candida albicans 10261 at 300 ug/disk by disk diffusion assay; assay type: functional; conditions: for zone of inhibition at 300 µg/disc: read-out: IZ; procedure, shortened: as §1
# [7] = system: Trichophyton mentagrophytes; experiment: Antifungal activity against Trichophyton mentagrophytes 10100 at 300 ug/disk by disk diffusion assay; assay type: functional; conditions: for zone of inhibition at 300 µg/disc: read-out: IZ; procedure, shortened: as §1
# Amorphotheca resinae [8] = experiment: Antifungal activity against Cladosporium resinae 10100 at 300 ug/disk by disk diffusion assay; assay type: functional, organism-based; procedure, shortened: as §1
# [9] = system: Trichophyton mentagrophytes; experiment: Antifungal activity against Trichophyton mentagrophytes 10100 at 60 ug/disk by disk diffusion assay; assay type: functional; conditions: for zone of inhibition at 60 µg/disc: read-out: IZ; procedure, shortened: as §1
# Amorphotheca resinae [10] = experiment: Antifungal activity against Cladosporium resinae 10100 at 60 ug/disk by disk diffusion assay; assay type: functional; conditions: for zone of inhibition at 60 µg/disc: read-out: IZ; procedure, shortened: as §1
# Escherichia coli [11] = experiment: Antibacterial activity against Escherichia coli at 10 ug/disk by disk diffusion assay; assay type: functional, organism-based
# Procedure, shortened: (§2)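 Sample solution dried onto 6-mm filter-paper disks, which are laid on seeded agar Petri dishes and incubated.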
# [12] = system: Trichophyton mentagrophytes; experiment: Antifungal activity against Trichophyton mentagrophytes 10100 at 2.4 ug/disk by disk diffusion assay; assay type: functional; conditions: for zone of inhibition at 2.4 µg/disc: read-out: IZ; procedure, shortened: as §1
# Bacillus subtilis [13] = experiment: Antibacterial activity against Bacillus subtilis at 12 ug/disk by disk diffusion assay; assay type: functional; conditions: read-out: IZ; procedure, shortened: as §1
# [14] = system: Trichophyton mentagrophytes; experiment: Antifungal activity against Trichophyton mentagrophytes 10100 at 12 ug/disk by disk diffusion assay; assay type: functional; conditions: read-out: IZ; procedure, shortened: as §1
# Bacillus subtilis [15] = experiment: Antibacterial activity against Bacillus subtilis at 2.4 ug/disk by disk diffusion assay; assay type: functional, organism-based; procedure, shortened: as §1
# [16] = system: Trichophyton mentagrophytes; experiment: Antifungal activity against Trichophyton mentagrophytes 10100 by tube assay method; assay type: functional
# Procedure, shortened: (§3)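 MIC by standard tube dilution assay. Minimum fungicidal concentration is also reported in µg/ml.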
# Candida albicans [17] = experiment: Antifungal activity against Candida albicans 10261 by tube assay method; assay type: functional; procedure, shortened: as §3
# P388 = experiment: Cytotoxicity against mouse P388 cells after 72 hrs by MTT assay; assay type: functional, cell-based; conditions: P388, 72 h
# Procedure, shortened: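 P-388 murine leukemia cells incubated 72 h with a 2-fold dilution series of sample. Growth read by MTT tetrazolium staining absorbance. IC50 (µg/ml) is the concentration reducing growth to 50% of a solvent control.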
# Candida albicans [18] = experiment: Antifungal activity against Candida albicans 10261 at 2.4 ug/disk by disk diffusion assay; assay type: functional, organism-based; procedure, shortened: as §1
# Candida albicans [19] = experiment: Antifungal activity against Candida albicans 10261 at 12 ug/disk by disk diffusion assay; assay type: functional; conditions: for zone of inhibition at 12 µg/disc: read-out: IZ; procedure, shortened: as §1
# Poliovirus 1 = experiment: Antiviral activity against Poliovirus type 1 infected in african green monkey BSC cells assessed as inhibition of virus-induced cytopathic effect; assay type: functional, organism-based
# Procedure, shortened: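 Sample is dried onto 6-mm filter-paper disks and placed directly on BSC-1 (African green monkey kidney) cell monolayers. Cells are infected with Polio Type I (Pfizer vaccine strain) and incubated 24 h. Wells are examined by inverted microscope for a zone of viral and/or cytotoxic inhibition around the disk. Cytotoxicity is scored as zone size (+, ++, +++, whole well).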
# Postia placenta = experiment: Antifungal activity against Poria placenta; assay type: functional, organism-based; conditions: Rhodonia placenta
# Pseudomonas aeruginosa = experiment: […] aeruginosa at 60 ug/disk by disk diffusion assay; assay type: functional, organism-based; procedure, shortened: as §1
# Gloeophyllum trabeum = experiment: Antifungal activity against Gloeophyllum trabeum; assay type: functional, organism-based
# Human alphaherpesvirus 1 = experiment: Antiviral activity against Herpes simplex virus type 1 ATCC VR 733 infected in african green monkey BSC cells assessed as inhibition of virus-induced cytopathic effect; assay type: functional, organism-based
# Procedure, shortened: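 Sample dried onto 6-mm filter paper disks placed directly on BSC-1 (African green monkey kidney) cell monolayers, which were infected with HSV type 1 (ATCC VR 733). After 24 h incubation, examined by inverted microscope. Zone of viral and/or cytotoxic inhibition around the disk recorded.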
# Bacillus subtilis [20] = experiment: Antibacterial activity against Bacillus subtilis at 30 ug/disk by disk diffusion assay; assay type: functional; conditions: read-out: IZ; procedure, shortened: as §1
# [21] = system: Trichophyton mentagrophytes; experiment: Antifungal activity against Trichophyton mentagrophytes 10100 at 100 units/disk by disk diffusion assay; assay type: functional, organism-based; procedure, shortened: as §2
# Amorphotheca resinae [22] = experiment: Antifungal activity against Cladosporium resinae 10100 at 100 units/disk by disk diffusion assay; assay type: functional, organism-based; procedure, shortened: as §2
Compound,Activity (Candida albicans [1]),Activity (Bacillus subtilis [2]),Activity (Bacillus subtilis [3]),Activity [4],Activity (Escherichia coli [5]),Activity (Candida albicans [6]),Activity [7],Activity (Amorphotheca resinae [8]),Activity [9],Activity (Amorphotheca resinae [10]),zone of inhibition at 60 µg/disc [9] [mm],MFC [16] [µg/mL],MIC [16] [µg/mL],MFC (Candida albicans [17]) [µg/mL],MIC (Candida albicans [17]) [µg/mL],IC50 (P388) [µg/mL],further results
COc1cccc(/C=C/c2ccc(O[Si](C)(C)C(C)(C)C)cc2)c1,inactive,inactive,inactive,Not Active,inactive,inactive,inactive,inactive,inactive,inactive,–,–,–,–,–,–,–
COc1cccc(/C=C\c2ccc(O[Si](C)(C)C(C)(C)C)cc2)c1,inactive,inactive,inactive,Not Active,inactive,inactive,inactive,inactive,inactive,inactive,–,–,–,–,–,–,–
GENTAMICIN,–,–,–,–,–,–,–,–,–,–,–,–,–,–,–,–,inhibition zone (IZ) (Escherichia coli [11]): 8 mm
Cc1cccc(O)c1 [METACRESOL],inactive,inactive,inactive,Not Active,inactive,inactive,inactive,–,–,inactive,2,–,–,–,–,–,–
COc1cccc(/C=C/c2ccc(O)cc2)c1 [(E)-5-METHOXY-4'-STILBENOL],–,–,–,–,inactive,–,–,–,–,–,6,31.2,31.2,125,31.2,9.9,zone of inhibition at 2.4 µg/disc [12]: 2 mm; zone of inhibition at 60 µg/disc (Candida albicans [1]): 2 mm; zone of inhibition at 12 µg/disc (Bacillus subtilis [13]): 2 mm; zone of inhibition at 300 µg/disc (Bacillus subtilis [2]): 6 mm; zone of inhibition at 60 µg/disc (Bacillus subtilis [3]): 4 mm; zone of inhibition at 12 µg/disc [14]: 8 mm; Activity (Bacillus subtilis [15]): inactive; zone of inhibition at 300 µg/disc (Candida albicans [6]): 7 mm; zone of inhibition at 300 µg/disc [7]: 10 mm; Activity (Candida albicans [18]): inactive; Activity (Candida albicans [19]): inactive; zone of inhibition at 60 µg/disc (Amorphotheca resinae [10]): 2 mm
C(=C\c1ccccc1)/c1ccccc1,inactive,inactive,inactive,–,inactive,inactive,inactive,inactive,inactive,inactive,–,–,–,–,–,–,–
COc1cccc(CCc2ccc(O)cc2)c1,–,–,–,–,inactive,–,–,–,–,–,7,62.5,62.5,125,125,> 25,Activity (Poliovirus 1): inactive; Activity [12]: inactive; zone of inhibition at 60 µg/disc (Candida albicans [1]): 10 mm; zone of inhibition at 12 µg/disc (Bacillus subtilis [13]): 3 mm; zone of inhibition at 300 µg/disc (Bacillus subtilis [2]): 5 mm; zone of inhibition at 60 µg/disc (Bacillus subtilis [3]): 5 mm; zone of inhibition at 12 µg/disc [14]: 7 mm; Activity (Bacillus subtilis [15]): inactive; zone of inhibition at 300 µg/disc (Candida albicans [6]): 10 mm; IC50 (Postia placenta): 11 µg/mL; zone of inhibition at 300 µg/disc [7]: 7 mm; Activity (Pseudomonas aeruginosa): inactive; IC50 (Gloeophyllum trabeum): 87 µg/mL; Activity (Candida albicans [18]): inactive; zone of inhibition at 12 µg/disc (Candida albicans [19]): 2 mm; Activity (Human alphaherpesvirus 1): inactive; zone of inhibition at 60 µg/disc (Amorphotheca resinae [10]): 2 mm
O=C(N[C@H](CO)[C@H](O)c1ccc([N+](=O)[O-])cc1)C(Cl)Cl [CHLORAMPHENICOL],–,–,–,–,–,–,–,–,–,–,–,–,–,–,–,–,zone of inhibition at 30 µg/disc (Bacillus subtilis [20]): 12 mm
COc1ccc(CCc2cccc(OC)c2)cc1,inactive,inactive,inactive,Not Active,inactive,inactive,inactive,–,inactive,inactive,–,–,–,–,–,–,–
COc1cccc(CCc2ccc(O[Si](C)(C)C(C)(C)C)cc2)c1,inactive,inactive,inactive,Not Active,inactive,inactive,inactive,inactive,inactive,inactive,–,> 1000,> 1000,> 1000,> 1000,> 25,–
CO[C@@]12[C@H](COC(N)=O)C3=C(C(=O)C(C)=C(N)C3=O)N1C[C@@H]1N[C@@H]12 [MITOMYCIN],–,–,–,–,–,–,–,–,–,–,–,–,–,–,–,0.02,–
NYSTATIN,–,–,–,–,–,–,–,–,–,–,–,62.5,62.5,31.2,31.2,–,inhibition zone (IZ) [21]: 8 mm; inhibition zone (IZ) (Amorphotheca resinae [22]): 10 mm
COc1cccc(/C=C\c2ccc(O)cc2)c1,–,–,–,–,–,–,–,–,–,–,10,15.6,12.6,62.5,31.2,16.3,zone of inhibition at 2.4 µg/disc [12]: 5 mm; zone of inhibition at 60 µg/disc (Candida albicans [1]): 7 mm; zone of inhibition at 12 µg/disc (Bacillus subtilis [13]): 4 mm; zone of inhibition at 300 µg/disc (Bacillus subtilis [2]): 9 mm; zone of inhibition at 60 µg/disc (Bacillus subtilis [3]): 9 mm; zone of inhibition at 12 µg/disc [14]: 7 mm; Activity (Bacillus subtilis [15]): inactive; zone of inhibition at 300 µg/disc (Candida albicans [6]): 7 mm; zone of inhibition at 300 µg/disc [7]: 10 mm; Activity (Candida albicans [18]): inactive; zone of inhibition at 12 µg/disc (Candida albicans [19]): 2 mm; zone of inhibition at 60 µg/disc (Amorphotheca resinae [10]): 3 mm
